Laboratory results taken from ChEMBL document CHEMBL1926588, “Sulfur and selenium derivatives of quinazoline and pyrido[2,3-d]pyrimidine: synthesis and study of their potential cytotoxic activity in vitro” (Eur J Med Chem, 2012).

Columns and labels:
[1] = Cytotoxicity against human 184B5 cells after 72 hrs by MTT assay; format: cell-based; settings: for GI50 at 72 h: 184B5 cells; for LC50 / TGI: 184b5, 72 h
Summary of the method: (§1)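 MTT read-out after 72 h exposure at 37 °C in humidified 5% CO2, with five concentrations between 0.01 and 100. GI50 is 50% growth reduction versus untreated controls, TGI is complete growth inhibition, and LC50 is the concentration killing 50% of cells. Minimum three independent experiments.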

[2] = Cytotoxicity against human BEAS2B cells after 72 hrs by MTT assay; format: cell-based, BEAS-2B; settings: for GI50 at 72 h: BEAS2B cells; for LC50 / TGI: beas-2b, 72 h; summary of the method: as §1
CCRF-CEM = assay: Cytotoxicity against human CCRF-CEM cells after 72 hrs by MTT assay; format: functional; settings: for CC50: read-out: LC50 (the source's name); summary of the method: as §1
MCF7 [3] = assay: Cytotoxicity against human MCF7 cells after 72 hrs by MTT assay; format: functional; settings: MCF7, 72 h; summary of the method: as §1
MCF7 [4] = assay: Selectivity ratio of GI50 for human 184B5 cells to GI50 for human MCF7 cells
Summary of the method: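 Selectivity ratio is GI50 on non-tumoral 184B5 mammary cells divided by GI50 on MCF-7. Both come from the 72 h MTT assay. Ratio 3–6 means moderate selectivity, >6 high, and otherwise non-selective.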

HT-29 = assay: Cytotoxicity against human HT-29 cells after 72 hrs by MTT assay; format: functional; settings: HT-29, 72 h; for CC50: read-out: LC50 (the source's name); summary of the method: as §1
[5] = Cytotoxicity against human HTB-54 cells after 72 hrs by MTT assay; format: functional; settings: HTB-54, 72 h; for CC50: read-out: LC50 (the source's name); summary of the method: as §1
MCF7 [6] = assay: Induction of apoptosis in human MCF7 cells assessed as cell death at 15 uM after 24 hrs by TUNEL analysis (reference value: 5.13 +/- 4.32%); format: functional
MCF7 [7] = assay: Cell cycle arrest in human MCF7 cells assessed as accumulation at G0/G1 phase at 15 uM after 24 hrs by propidium iodide staining-based flow cytometric analysis (reference value: 51.83 +/- 5.64%); format: functional
MCF7 [8] = assay: Cell cycle arrest in human MCF7 cells assessed as accumulation at G2/M phase at 15 uM after 12 hrs by propidium iodide staining-based flow cytometric analysis (reference value: 22.11 +/- 3.86%); format: functional
MCF7 [9] = assay: Induction of apoptosis in human MCF7 cells assessed as cell death at 10 uM after 12 hrs by TUNEL analysis (reference value: 6.02 +/- 0.85%); format: functional
MCF7 [10] = assay: Cell cycle arrest in human MCF7 cells assessed as accumulation at S phase at 15 uM after 4 hrs by propidium iodide staining-based flow cytometric analysis (reference value: 19.09 +/- 4.54%); format: functional
MCF7 [11] = assay: Cell cycle arrest in human MCF7 cells assessed as accumulation at G0/G1 phase at 15 uM after 12 hrs by propidium iodide staining-based flow cytometric analysis (reference value: 57.34 +/- 1.64%); format: functional
MCF7 [12] = assay: Induction of apoptosis in human MCF7 cells assessed as cell death at 1 uM after 24 hrs by TUNEL analysis (reference value: 6.12 +/- 1.61%); format: functional
MCF7 [13] = assay: Cell cycle arrest in human MCF7 cells assessed as accumulation at subG1 phase at 15 uM after 24 hrs by propidium iodide staining-based flow cytometric analysis (reference value: 2.93 +/- 0.54%); format: functional
MCF7 [14] = assay: Cell cycle arrest in human MCF7 cells assessed as accumulation at subG1 phase at 15 uM after 12 hrs by propidium iodide staining-based flow cytometric analysis (reference value: 2.17 +/- 0.24%); format: functional
MCF7 [15] = assay: Induction of apoptosis in human MCF7 cells assessed as cell death at 10 uM after 24 hrs by TUNEL analysis (reference value: 9.82 +/- 2.62%); format: functional
MCF7 [16] = assay: Induction of apoptosis in human MCF7 cells assessed as cell death at 5 uM after 24 hrs by TUNEL analysis (reference value: 9.28 +/- 1.71%); format: functional
MCF7 [17] = assay: Cell cycle arrest in human MCF7 cells assessed as accumulation at subG1 phase at 15 uM after 4 hrs by propidium iodide staining-based flow cytometric analysis (reference value: 5.90 +/- 1.36%); format: functional
MCF7 [18] = assay: Cell cycle arrest in human MCF7 cells assessed as accumulation at S phase at 15 uM after 12 hrs by propidium iodide staining-based flow cytometric analysis (reference value: 17.07 +/- 4.00%); format: functional
MCF7 [19] = assay: Cell cycle arrest in human MCF7 cells assessed as accumulation at G2/M phase at 15 uM after 24 hrs by propidium iodide staining-based flow cytometric analysis (reference value: 32.37 +/- 7.73%); format: functional
MCF7 [20] = assay: Cell cycle arrest in human MCF7 cells assessed as accumulation at G2/M phase at 15 uM after 4 hrs by propidium iodide staining-based flow cytometric analysis (reference value: 21.60 +/- 5.37%); format: functional
MCF7 [21] = assay: Cell cycle arrest in human MCF7 cells assessed as accumulation at S phase at 15 uM after 24 hrs by propidium iodide staining-based flow cytometric analysis (reference value: 12.39 +/- 1.54%); format: functional
MCF7 [22] = assay: Induction of apoptosis in human MCF7 cells assessed as cell death at 20 uM after 24 hrs by TUNEL analysis (reference value: 9.56 +/- 1.38%); format: functional
MCF7 [23] = assay: Induction of apoptosis in human MCF7 cells assessed as cell death at 10 uM after 4 hrs by TUNEL analysis (reference value: 5.85 +/- 5.21%); format: functional
MCF7 [24] = assay: Induction of apoptosis in human MCF7 cells assessed as cell death at 10 uM after 48 hrs by TUNEL analysis (reference value: 4.23 +/- 1.99%); format: functional
MCF7 [25] = assay: Cell cycle arrest in human MCF7 cells assessed as accumulation at G0/G1 phase at 15 uM after 4 hrs by propidium iodide staining-based flow cytometric analysis (reference value: 49.38 +/- 4.74%); format: functional
[26] = Permeability of the compound across human Caco2 cells; format: ADME, cell-based; settings: Caco-2, read-out: permeability

Structure (SMILES) | GI50 at 72 h [1] [µM] | LC50 [1] [µM] | TGI [1] [µM] | GI50 at 72 h [2] [µM] | LC50 [2] [µM] | TGI [2] [µM] | GI50 (CCRF-CEM) [µM] | TGI (CCRF-CEM) [µM] | CC50 (CCRF-CEM) [µM] | GI50 (MCF7 [3]) [µM] | LC50 (MCF7 [3]) [µM] | TGI (MCF7 [3]) [µM] | RatioGI50 (MCF7 [4]) | GI50 (HT-29) [µM] | TGI (HT-29) [µM] | CC50 (HT-29) [µM] | GI50 [5] [µM] | TGI [5] [µM] | CC50 [5] [µM] | Activity (MCF7 [6]) [%] | also measured
CCCCCSc1nc(O)c2ccccc2n1 | > 100 | > 100 | > 100 | 51.4 | > 100 | > 100 | 52.1 | 86 | > 100 | 7.82 | > 100 | 81.4 | >12 | 74.6 | > 100 | > 100 | 30.4 | > 100 | > 100 |  | 
CC[C@@]1(O)C(=O)OCc2c1cc1n(c2=O)Cc2cc3ccccc3nc2-1 [CAMPTOTHECIN] |  |  |  |  |  |  |  |  |  |  |  |  |  |  |  |  |  |  |  | 21.21 | Activity (MCF7 [7]): 58.52%; Activity (MCF7 [8]): 20.21%; Activity (MCF7 [9]): 11.36%; Activity (MCF7 [10]): 18.36%; Activity (MCF7 [11]): 59.5%; Activity (MCF7 [12]): 17.42%; Activity (MCF7 [13]): 3.05%; Activity (MCF7 [14]): 3.06%; Activity (MCF7 [15]): 18.67%; Activity (MCF7 [16]): 13.42%; Activity (MCF7 [17]): 5.39%; Activity (MCF7 [18]): 16.24%; Activity (MCF7 [19]): 20.25%; Activity (MCF7 [20]): 23.38%; Activity (MCF7 [21]): 15.27%; Activity (MCF7 [22]): 17.59%; Activity (MCF7 [23]): 6.71%; Activity (MCF7 [24]): 46.12%; Activity (MCF7 [25]): 47.24%
C[Se]c1nc([Se]C)c2ccccc2n1 | 71.5 | > 100 | > 100 |  |  |  | 31.2 | 54.9 | 78.5 | 5.97 | > 100 | 50.7 | 12 | 7.46 | 33.8 | 76.8 | 26.6 | 84.2 | > 100 |  | 
CSc1ccc(CNc2nc(SC)nc3ncccc23)cc1 | 0.19 | 5.64 | 1.14 | 0.6 | 8.47 | 3.77 | 5.35 | 16.8 | 59 | 0.05 | 9.13 | 4.37 |  | 4.32 | 7.03 | 8.75 | 3.28 | 14.8 | 63.6 | 23.95 | Papp [26]: 4.4 ×10⁻⁶ cm/s; Activity (MCF7 [7]): 52.91%; Activity (MCF7 [8]): 22.99%; Activity (MCF7 [9]): 11.51%; Activity (MCF7 [10]): 18.02%; Activity (MCF7 [11]): 55.42%; Activity (MCF7 [12]): 3.4%; Activity (MCF7 [13]): 2.97%; Activity (MCF7 [14]): 2.24%; Activity (MCF7 [15]): 25.95%; Activity (MCF7 [16]): 13.7%; Activity (MCF7 [17]): 3.88%; Activity (MCF7 [18]): 19.35%; Activity (MCF7 [19]): 30.2%; Activity (MCF7 [20]): 23.88%; Activity (MCF7 [21]): 11.04%; Activity (MCF7 [22]): 22.63%; Activity (MCF7 [23]): 5.26%; Activity (MCF7 [24]): 11.66%; Activity (MCF7 [25]): 50.42%
CSc1nc(NCCCCc2ccccc2)c2ccccc2n1 | 28.5 | 78.6 | 53.55 | 6.81 | > 100 | > 100 | 47 | > 100 | > 100 | 32 | 95.9 | 64 |  | > 100 | > 100 | > 100 | > 100 | > 100 | > 100 |  | 
CCCCC[Se]c1nc([Se]CCCCC)c2ccccc2n1 | 71.3 | > 100 | > 100 | > 100 | > 100 | > 100 | 65.7 | > 100 | > 100 | 38.4 | > 100 | 95.1 |  | > 100 | > 100 | > 100 | > 100 | > 100 | > 100 |  | 
CSc1nc(NCc2ccccc2)c2cccnc2n1 | 49 | > 100 | > 100 | 25.9 | 97.51 | 61.7 | 56.3 | 98.5 | > 100 | 39.4 | > 100 | > 100 |  | 87.1 | > 100 | > 100 | 5.08 | 51.6 | > 100 |  | 
[SeH]c1nc(NCc2ccccc2)c2cccnc2n1 | 3.7 | > 100 | 9.13 | 8.4 | > 100 | > 100 | 30.5 | 68.9 | > 100 | 0.03 | > 100 | > 100 |  | 6.35 | 33.1 | > 100 | > 100 | > 100 | > 100 |  | 
CSc1nc(NCCCc2ccccc2)c2ccccc2n1 | 6.77 | > 100 | > 100 | 73.4 | > 100 | > 100 | 39.5 | 87.8 | > 100 | 77.2 | > 100 | > 100 |  | 19.6 | 89.5 | > 100 | 50.6 | > 100 | > 100 |  | 
CCCCC[Se]c1nc(NCc2ccccc2)c2ccccc2n1 | 70.9 | > 100 | > 100 | 44.1 | > 100 | > 100 | 34.5 | 72.5 | > 100 | 0.05 | 99.4 | 47.1 | 1418 | 72.7 | > 100 | > 100 | 37.7 | 81.1 | > 100 | 24.88 | Papp [26]: 5.6 ×10⁻⁶ cm/s; Activity (MCF7 [7]): 46.97%; Activity (MCF7 [8]): 25.83%; Activity (MCF7 [9]): 13.39%; Activity (MCF7 [10]): 16.66%; Activity (MCF7 [11]): 55.3%; Activity (MCF7 [12]): 3.84%; Activity (MCF7 [13]): 3.28%; Activity (MCF7 [14]): 2.13%; Activity (MCF7 [15]): 30.13%; Activity (MCF7 [16]): 14.37%; Activity (MCF7 [17]): 4.42%; Activity (MCF7 [18]): 17.01%; Activity (MCF7 [19]): 34.79%; Activity (MCF7 [20]): 28.5%; Activity (MCF7 [21]): 12.2%; Activity (MCF7 [22]): 30.95%; Activity (MCF7 [23]): 8.11%; Activity (MCF7 [24]): 14.91%; Activity (MCF7 [25]): 46.24%
